Reference: ChEMBL document CHEMBL1667727, “Sesquiterpenes from Chloranthus japonicus” (J Nat Prod, 2011)

Legend:
Format in all cases: functional, cell-based
HepG2 = test: Cytotoxicity against human HepG2 cells by MTT assay
How it was run: (§1)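 In vitro cytotoxicity testing against a panel of eight cultured human tumor lines. Tissue origins: Lovo (colorectal cancer), Hepg2 (hepatoma), OSRC-2 (renal carcinoma), A549 (lung epithelial carcinoma), SKOV3 (ovarian carcinoma), HeLa (cervical cancer), MCF-7 (breast cancer) and SGC-7901 (gastric adenocarcinoma).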

OS-RC-2 = test: Cytotoxicity against human OS-RC2 cells by MTT assay; how it was run: as §1
A549 = test: Cytotoxicity against human A549 cells by MTT assay; how it was run: as §1
SK-OV-3 = test: Cytotoxicity against human SKOV3 cells by MTT assay; how it was run: as §1
HeLa = test: Cytotoxicity against human HeLa cells by MTT assay; how it was run: as §1
MCF7 = test: Cytotoxicity against human MCF7 cells by MTT assay; how it was run: as §1
SGC-7901 = test: Cytotoxicity against human SGC7901 cells by MTT assay; how it was run: as §1
LoVo = test: Cytotoxicity against human LoVo cells by MTT assay; how it was run: as §1

Measured: IC50

CC1=C2[C@@H]3O[C@H](O)C4=C3[C@@](C)(C[C@@H]2OC1=O)[C@@H]1C[C@H]41 [CHLORAJAPOLIDE B]
> 10 µM: HepG2 | OS-RC-2 | A549 | SK-OV-3 | HeLa | MCF7 | SGC-7901 | LoVo

C=C1[C@H]2C[C@H]2[C@]2(C)C[C@]3(O[C@@H]4O[C@H](CO)[C@@H](O)[C@H](O)[C@H]4O)OC(=O)C(C)=C3C[C@@H]12 [CHLORAJAPOSIDE]
> 10 µM: HepG2 | OS-RC-2 | A549 | SK-OV-3 | HeLa | MCF7 | SGC-7901 | LoVo

CO[C@@]12OC(=O)C(CO)=C1C[C@H]1[C@H](COC(C)=O)[C@H]3C[C@H]3[C@]1(C)[C@@H]2O [CHLORAJAPOLIDE E]
> 10 µM: HepG2 | OS-RC-2 | A549 | SK-OV-3 | HeLa | MCF7 | SGC-7901 | LoVo

CC1=C2[C@H](O)C3=C(C=O)[C@H]4C[C@H]4[C@]3(C)C[C@@H]2OC1=O [CHLORAJAPOLIDE A]
> 10 µM: HepG2 | OS-RC-2 | A549 | SK-OV-3 | HeLa | MCF7 | SGC-7901 | LoVo

CC1=C2C[C@@H]3[C@@](C)(C[C@]2(O)OC1=O)[C@H](O)CC[C@@]3(C)O [CHLORAEUDOLIDE]
> 10 µM: HepG2 | OS-RC-2 | A549 | SK-OV-3 | HeLa | MCF7 | SGC-7901 | LoVo

C/C=C(\C)C(=O)OC[C@@]1(O)C2[C@@H](O)C3=C(COC(=O)CCC(=O)OC)C(=O)O[C@@]34[C@@H]3C5=C(C[C@H]4[C@@]2(C)[C@@H]2C[C@@H]21)[C@H]1C[C@H]1[C@]5(C)[C@@H](O)C(=O)/C3=C(/C)C(=O)OC (some centres undefined) [CHLORAJAPONOL]
> 10 µM: HepG2 | OS-RC-2 | A549 | SK-OV-3 | HeLa | MCF7 | SGC-7901 | LoVo

CC1=C2CC3=C(CO)[C@H]4C[C@H]4[C@]3(C)C[C@@H]2OC1=O [CHLORAJAPOLIDE C]
> 10 µM: HepG2 | OS-RC-2 | A549 | SK-OV-3 | HeLa | MCF7 | SGC-7901 | LoVo

CC1=C2C[C@@H]3[C@@](C)(C[C@@H]2OC1=O)[C@@H]1C[C@@H]1[C@]3(O)CO [CHLORAJAPOLIDE D]
> 10 µM: HepG2 | OS-RC-2 | A549 | SK-OV-3 | HeLa | MCF7 | SGC-7901 | LoVo
